Data from ChEMBL document CHEMBL1121552, “Glycolipids as potential immunologic adjuvants” (1980).
Active and inactive are the calls of the source. No cut-off for these calls is given here.

What was measured:
Type in all cases: functional
Mus musculus [1] = species: Mus musculus; test: Geometric mean titer of mice receiving 5 ug compound along with vaccine was determined after 21 days
Summary of the method: (§1)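 ICR/Ha mice, groups of eight, were injected with an influenza hemagglutinin antigen vaccine plus adjuvant. Hemagglutination-inhibition antibody was assayed in sera taken 21 days post-injection. Titer is the reciprocal of the serum dilution, reported as the group geometric mean.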

Mus musculus [2] = species: Mus musculus; test: Mitogenic activity is evaluated in vitro against splenocyte culture from C58 mice; NA means no activity
Summary of the method: (§2)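 Washed splenocytes from C58 mice were plated at 6 x 10^5 viable lymphocytes per well in RPMI 1640 with 10% fetal calf serum. Compound dilutions were added with Con A, E. coli LPS, or medium alone and incubated at 37 °C for 3-4 days. [3H]thymidine was then added, and cells were harvested 4 h later. Counts are geometric means of four replicate wells.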

Mus musculus [3] = species: Mus musculus; test: Geometric mean titer of mice receiving 50 ug compound along with vaccine was determined after 21 days; summary of the method: as §1
Mus musculus [4] = species: Mus musculus; test: Mitogenic activity is evaluated in vitro against splenocyte culture from C58 mice; mitogenic; summary of the method: as §2

Compound | Activity (Mus musculus [1]) | Activity (Mus musculus [2]) | Activity (Mus musculus [3]) | Activity (Mus musculus [4])
CC1OC(SCCC23C[C@H]4C[C@@H](C2)C[C@@H](C3)C4)C(O)C(O)C1O (stereo partly specified) | 47.57 | – | – | –
CCCCCCCC/C=C\CCCCCCCCSC1OC(C)C(O)C(O)C1O (stereo unspecified) | 61.69 | – | – | –
CC(C)CCCC(C)C1CCC2C3CC=C4CC(OCCCCCCSC5OC(C)C(O)C(O)C5O)CCC4(C)C3CCC12C (stereo unspecified) | 28.28 | inactive | – | –
CC(C)CCCC(C)C1CCC2C3CC=C4CC(OCCC#CCCSC5OC(C)C(O)C(O)C5O)CCC4(C)C3CCC12C (stereo unspecified) | – | inactive | 33.64 | –
CC(C)CCC[C@@H](C)[C@H]1CC[C@H]2[C@@H]3CC=C4C[C@@H](OCCCCCCS[C@@H]5O[C@@H](CO)[C@@H](O[C@@H]6O[C@@H](CO)[C@H](O)[C@H](O)[C@@H]6O)[C@H](O)[C@@H]5O)CC[C@]4(C)[C@H]3CC[C@]12C | – | inactive | 40 | –
CC(=O)N[C@H]1C(O)O[C@H](CO)[C@@H](O)[C@@H]1O[C@H](C)C(=O)N[C@@H](C)C(=O)N[C@H](CCC(=O)O)C(N)=O (stereo partly specified) [MURAMYL DIPEPTIDE] | – | – | 40 | Mitogenic
CC1OC(SCCCc2ccc(C(F)(F)C(F)(F)c3ccccc3)cc2)C(O)C(O)C1O (stereo unspecified) | 33.64 | – | – | –
